Ecoli rRNA inh = inhibits bacterial ribosomal RNA function over humanized ribosomes; E. coli WT GFP vs humanized-ribosome RFP mutants, fluorescence, 24 h; stronger effect = lower value; DMSO median 0, no signal -100; GFP signal change (wild-type ribosome), % (no concentration beside the values); hit rate 1.6% among 350,000;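 active = significant combined selectivity score with lowered wild-type GFP, culture density cut under 30%, mutant RFP and density less affected; inactive = any of these conditions unmet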
FN deposit inh = fibronectin deposition inhibition | hit rate 0.086% among 350,000 | inhibition, % at 12.6 µM | AH1F fibroblasts, Alexa488-fibronectin deposition fluorescence, overnight;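 active = mean inhibition across replicates of 30% or more, regardless of how many single replicates reach that level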;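 also: positive control wells lacked labelled fibronectin entirely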
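material = AH1F fibroblast monolayer depositing Alexa488-labelled fibronectin into matrix | amount = 10000 AH1F cells/well | buffer or medium = DMEM plus 2% serum, read in PBS | incubation = 1 h cell adhesion before compound, then overnight fibronectin incubation | detection = fluorescence at 485 nm excitation, 525 nm emission | evaluation = percent inhibition as loss of matrix-bound fibronectin fluorescence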
PvdQ acylase = P. aeruginosa PvdQ acylase inhibition. inhibition, % at 10 µM. purified PvdQ acylase, fluorescence plate reader. hit rate 0.063% among 340,000; in the data active = inhibition above about 30%, passing the limit was not always enough;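 also: 0% = vehicle neutral wells and 100% = reference inhibitor wells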
HIV Env fusion = inhibitors of HIV Env-mediated cell fusion. HeLa-JRFL Env/CEM21 cell fusion, luciferase. inhibition, % at 12.3 µM. hit rate 1.1% among 360,000;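 active = mean replicate inhibition score of at least 50 and every replicate individually at or above 50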;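 also: 0% = plate neutral controls and 100% = maraviroc near 300 nM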
PDI turbidity = blocks human protein disulfide isomerase activity; P07237; PDI insulin aggregation turbidity, A650, 90 min; inhibition, % at 10 µM; hit rate 0.052% among 350,000;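 active = mean inhibition across replicates of 30% or more, whatever share of single replicates reach that level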
Target sequence (P07237 whole entry, looked up): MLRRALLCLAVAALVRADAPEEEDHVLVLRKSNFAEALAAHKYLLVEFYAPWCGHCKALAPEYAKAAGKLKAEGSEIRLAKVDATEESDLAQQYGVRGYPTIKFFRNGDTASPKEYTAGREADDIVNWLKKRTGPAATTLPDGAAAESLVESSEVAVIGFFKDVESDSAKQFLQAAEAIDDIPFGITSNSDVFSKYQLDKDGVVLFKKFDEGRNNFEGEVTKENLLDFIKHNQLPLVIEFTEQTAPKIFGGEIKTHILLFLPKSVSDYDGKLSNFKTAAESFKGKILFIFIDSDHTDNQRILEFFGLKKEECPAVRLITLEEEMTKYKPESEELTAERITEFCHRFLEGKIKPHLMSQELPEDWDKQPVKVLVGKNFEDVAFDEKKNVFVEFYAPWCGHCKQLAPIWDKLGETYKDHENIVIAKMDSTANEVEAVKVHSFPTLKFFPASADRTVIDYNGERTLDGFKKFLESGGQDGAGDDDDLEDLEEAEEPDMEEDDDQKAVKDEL
ERp5 inh = blocks human ERp5 reductase activity on insulin. Q15084. ERp5 insulin aggregation, absorbance 650 nm, 90 min. inhibition, % at 9.99 µM. hit rate 0.05% among 350,000. AID 651711;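 active = mean replicate inhibition above about 25%, with every replicate also reaching it, limit read from the data, passing the limit was not always enough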
The depositor's hits bear a star; . = not tested or not shown; [ ] = another dose, or the depositor's remark. The list is not random: actives were taken first. Their share in the collection is about 2.2%.

SMILES | Ecoli rRNA inh | FN deposit inh | PvdQ acylase | HIV Env fusion | PDI turbidity | ERp5 inh
Cc1ccc(-c2nc(N3CCN(C)CC3)c3ccccc3n2)cc1 | -27* | 6 | 3 | -3 | 1 | -1
COC(=O)[C@H]1[C@H](CO)[C@H]2Cn3c(ccc(-c4ccc(F)cc4)c3=O)[C@H]2N1Cc1ccccn1 | -2 | . | . | . | . | .
O=C(NCCOC(=O)Nc1cccc2ccccc12)OCc1ccccc1 | -34* | 4 | -12 | 27 | 9 | -6
CC(=O)N1C[C@@H]2C(c3ccccc3)[C@H](C1)N2C(=O)NC(C)C (stereo partly specified) | -3 | -4 | . | . | . | .
Cc1cc(C)nc(N/N=C/c2ccccc2OCc2ccc(Br)cc2)n1 | 2 | -1 | -1 | -23 | 1 | 0
O=C(O)c1cc(NN=C2c3ccccc3-c3ccccc32)ccc1Cl | -48 | -3 | -5 | 0 | -1 | -3
C/C=C/c1cccc(-c2nc(C(=O)NCc3ccccc3)cc3c2[C@@H](CCO)N([S@](=O)C(C)(C)C)C3)c1 | -2 | -3 | . | -4[16.7 µM] | . | -4
CCn1c(COc2ccc(Cl)cc2)nnc1SCc1nc2ccccc2[nH]1 | . | . | -15 | 114* | -2 | .
COc1cccc(CNC(=O)C[C@@H]2C=C[C@@H](NC(=O)C3CCOCC3)[C@@H](CO)O2)c1 | -1 | 10 | . | 3[16.7 µM] | . | -1
O=C(C[C@@H]1C[C@@H]2c3cc(NC(=O)Nc4ccccc4)ccc3O[C@@H]2[C@@H](CO)O1)NCc1cccc(F)c1 | -5 | 0 | . | 13[16.7 µM] | . | -7
COc1ccccc1C(=O)Nc1ccc2c(c1)C(=O)N(C)[C@@H]1CC[C@@H](CC(=O)NCCc3ccncc3)O[C@@H]1CO2 | 4 | 2 | . | 10[16.7 µM] | . | -2
Cc1ccc(S(=O)(=O)N2[C@@H](Cc3ccccc3)CO[C@H]2CC(=O)c2cccc3ccccc23)cc1 | 15 | 0 | . | -18 | . | 2
C[C@H](O)C#Cc1ccc2c(c1)O[C@@H](CN(C)C(=O)Nc1ccccc1)[C@@H](C)CN([C@@H](C)CO)S2(=O)=O | -2 | 2 | . | -23[16.7 µM] | . | 13
C[C@@H]1CN([C@@H](C)CO)C(=O)Cc2cc(NC(=O)CCN3CCOCC3)ccc2O[C@H]1CN(C)C(=O)Nc1ccc(F)cc1 | 7 | . | . | 27[16.7 µM] | . | 0
C=CCn1c(CCSCc2ccc(OC)c(C)c2)n[nH]c1=S | -19* | -5 | 0 | 8 | 0 | 3
CC(C)(C)c1ccc(OCCC(=O)OCC(=O)NCc2ccccc2)cc1 | -34* | -2 | -9 | 13 | 6 | 8
O=C(NC1CCC1)[C@H]1[C@H](CO)[C@H]2Cn3c(ccc(-c4ccncc4)c3=O)[C@H]2N1CCc1ccccc1 | 0 | . | . | . | . | -5
C[C@@H]1CCCCO[C@@H](CN(C)C(=O)Nc2ccccc2)[C@@H](C)CN([C@H](C)CO)C(=O)c2cc(NC(=O)c3ccccc3)ccc2O1 | 0 | 8 | . | 12[16.7 µM] | . | 3
C[C@H](CO)N1C[C@H](C)[C@@H](CN(C)S(C)(=O)=O)Oc2ccc(NC(=O)Cn3cnnn3)cc2CC1=O | 0 | . | . | 1[16.7 µM] | . | .
COc1ccccc1N1CCN(Cc2ccc(O)c3ncccc23)CC1 | . | . | -8 | 75* | -7 | .
Cc1ccc(-c2cc3onc(-c4ccccc4)c3c(=O)n2C)cc1 | 0 | -4 | -3 | -50 | -3 | -2
COC(=O)CN1C(c2ccccc2)=Nc2ccc(Cl)cc2C1c1ccccc1 (stereo unspecified) | . | -2 | 7 | 105* | -2 | .
Cc1cc(C(=O)N2CCCC(C(=O)c3ccc(Cl)cc3C)C2)no1 (stereo unspecified) | -2 | . | 0 | 61* | 2 | 1
O=C(Nc1ccc(Cl)cc1)N1C[C@@H]2[C@H](c3ccccc31)[C@H](CO)N2C(=O)c1ccccn1 | -53* | . | . | . | . | .
COc1ccc(-c2cnc3c(c2)C(=O)N([C@H](C)CO)C[C@@H](C)[C@@H](CN(C)C(=O)Cc2ccccn2)O3)cc1 | 5 | . | . | 7[16.7 µM] | . | 0
SMILES | Ecoli rRNA inh | FN deposit inh | PvdQ acylase | HIV Env fusion | PDI turbidity | ERp5 inh
O=C(CCc1ccccc1)NNC(=O)c1cc(Cl)ccc1O | -21 | 7 | -10 | 5 | 3 | 0
C[C@H](CO)N1C[C@H](C)[C@H](CN(C)C(=O)Nc2ccccc2)OCCCC[C@H](C)Oc2ccc(NS(C)(=O)=O)cc2C1=O | -2 | 3 | . | 1[16.7 µM] | . | 6
O=C(O)c1ccc(NC(=O)c2ccc3c(c2)C(=O)N(c2ccccc2)C3=O)cc1 | 6 | 2 | 3 | 4 | 1 | 2
COc1ccccc1S(=O)(=O)N[C@H]1CC[C@H](CC(=O)N2CCN(C)CC2)O[C@H]1CO | 1 | -10 | . | 62*[16.7 µM] | . | -2
COc1ccccc1/C=C(/C(=O)OCC(=O)Nc1ccccc1C)c1ccccc1 | -22* | 4 | 1 | -5 | 8 | -3
Cc1cccc(/C=c2\s/c(=C\C(=O)C(C)(C)C)[nH]c2=O)c1 | . | . | -8 | . | -3 | .
Cc1cccc(C(=O)Oc2ccccc2C2C[C@]3(C)CC(=O)NC3N2C(=O)c2cccc(C)c2)c1 (stereo partly specified) | . | -7 | -14 | 48* | -5 | .
COc1ccc2c3c([nH]c2c1)[C@@H](CO)N(C(C)=O)CC31CN(C(=O)c2ccc3c(c2)OCO3)C1 | 2 | . | . | . | . | 8
CN(C)C(=O)C[C@@H]1C[C@@H]2c3cc(NS(C)(=O)=O)ccc3O[C@@H]2[C@H](CO)O1 | 4 | -17 | . | 5[16.7 µM] | . | 77*
CC(NNC(=S)N1CCCCCC1)c1ccc2ccccc2n1 (stereo unspecified) | 0 | 5 | . | 69* | . | 7
CCOc1ccccc1NC(=O)c1c(NC(=O)CCC(=O)O)sc2c1CCCCC2 | -19 | 33* | 4 | 17 | -4 | 5
Cc1ccccc1Nc1nc(N)nc(-c2oc3ccccc3c2C)n1 | -36* | 3 | -5 | -35 | 8 | -3
COc1ccc2nc(N3C(=O)C(O)=C(C(=O)c4ccco4)C3c3ccc(C)o3)sc2c1 (stereo unspecified) | -5 | -7 | 12 | . | -9 | 11
C[C@H]1CN([C@@H](C)CO)C(=O)c2cc(-c3cccc(C#N)c3)cnc2O[C@@H]1CN(C)Cc1cncnc1 | 3 | -5 | . | -25[16.7 µM] | . | 34*
C[C@H]1CN([C@@H](C)CO)C(=O)c2cc(NC(=O)CCC(F)(F)F)ccc2O[C@H]1CN(C)Cc1ccc2c(c1)OCO2 | -3 | 7 | . | -8[16.7 µM] | . | -3
COc1ccc(CONc2ncnc3nonc23)cc1[N+](=O)[O-] | -25* | -3 | -8 | 2 | 3 | 3
CCOC(=O)c1c(NC(=O)CN(CC)CC)sc2c1CCN(C(=O)OCC)C2 | -2 | . | 2 | . | -12 | 1
Cc1ccc(S(=O)(=O)Nc2ccccc2C(=O)Nc2nc(-c3ccc(F)cc3)cs2)cc1 | -43 | 0 | 2 | 56* | 3 | -2
COc1ccc(NS(=O)(=O)c2cc([N+](=O)[O-])ccc2NN=Cc2ccccc2OCC(=O)O)cc1 | -32* | -6 | -19 | . | 0 | 0
CC(=O)N(C)C[C@@H]1Oc2ccccc2C(=O)N(C)C[C@@H]1C | 2 | -6 | . | . | . | .
C[C@H]1CN([C@@H](C)CO)C(=O)Cc2cc(NS(=O)(=O)c3ccc(Cl)cc3)ccc2O[C@H]1CN(C)Cc1ccc(C(=O)Nc2ccccc2N)cc1 | 0 | . | . | . | . | 0
O=C(O)c1ccc(N/N=C/C=C/c2ccc([N+](=O)[O-])o2)cc1 | -32* | 1 | -3 | -9 | -6 | 2

Compound activity (PubChem BioAssay)
